The source made the active and inactive calls. No cut-off for these calls is given here.
What was measured:
VCaP = test: Antiproliferative activity against human VCaP cells assessed as reduction in cell growth incubated for 96 hrs by propidium iodide based 2D monolayer assay; format: functional
In short: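 VCaP cells in RPMI 1640 with 10% FCS at 37 °C, 5% CO2, seeded 4,000–20,000 cells/well and left 24 h before dosing. Compounds from DMSO stocks were diluted in half-log steps in medium, 10 concentrations 0.0032–100 μM, triplicate wells, max 0.3% DMSO. After 96 h, cells were washed, stained with 7 μg/ml propidium iodide plus 0.1% Triton X-100 for 1–2 h at room temperature, and fluorescence read at ex 530/em 620 nm.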

LNCaP = test: Antiproliferative activity against human LNCAP cells assessed as reduction in cell growth incubated for 96 hrs by propidium iodide based 2D monolayer assay; format: functional
In short: (§1)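 After 24 h recovery, compound in medium or medium alone (control wells) was added at 10 half-log concentrations from 0.0032 to 100 µM, in triplicate, with at most 0.3% DMSO. After 96 h, wells were PBS-washed, stained with 7 µg/ml PI and 0.1% Triton X-100, and fluorescence read at 530/620 nm. IC50 came from a 4-parameter fit, geometric mean.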

CWR22R [1] = test: Antiproliferative activity against human 22Rv1 cells assessed as reduction in cell growth incubated for 96 hrs by propidium iodide based 2D monolayer assay; format: functional; in short: as §1
DU-145 = test: Antiproliferative activity against human DU145 cells assessed as reduction in cell growth incubated for 96 hrs by propidium iodide based 2D monolayer assay; format: functional; settings: for IC50: DU-145, 96 h; in short: as §1
Androgen receptor = molecular target: T1, Androgen receptor (Rattus norvegicus, UniProt P15207); test: Antagonist activity at GAL4-DBD fused rat androgen receptor expressed in UAS-bla 293 cells assessed as reduction in R1881-induced activation incubated for 16 hrs followed by fluorescence substrate addition and measured after 2 hrs by beta lactamase reporter gene assay; format: cell-based
T1 sequence (P15207 whole entry): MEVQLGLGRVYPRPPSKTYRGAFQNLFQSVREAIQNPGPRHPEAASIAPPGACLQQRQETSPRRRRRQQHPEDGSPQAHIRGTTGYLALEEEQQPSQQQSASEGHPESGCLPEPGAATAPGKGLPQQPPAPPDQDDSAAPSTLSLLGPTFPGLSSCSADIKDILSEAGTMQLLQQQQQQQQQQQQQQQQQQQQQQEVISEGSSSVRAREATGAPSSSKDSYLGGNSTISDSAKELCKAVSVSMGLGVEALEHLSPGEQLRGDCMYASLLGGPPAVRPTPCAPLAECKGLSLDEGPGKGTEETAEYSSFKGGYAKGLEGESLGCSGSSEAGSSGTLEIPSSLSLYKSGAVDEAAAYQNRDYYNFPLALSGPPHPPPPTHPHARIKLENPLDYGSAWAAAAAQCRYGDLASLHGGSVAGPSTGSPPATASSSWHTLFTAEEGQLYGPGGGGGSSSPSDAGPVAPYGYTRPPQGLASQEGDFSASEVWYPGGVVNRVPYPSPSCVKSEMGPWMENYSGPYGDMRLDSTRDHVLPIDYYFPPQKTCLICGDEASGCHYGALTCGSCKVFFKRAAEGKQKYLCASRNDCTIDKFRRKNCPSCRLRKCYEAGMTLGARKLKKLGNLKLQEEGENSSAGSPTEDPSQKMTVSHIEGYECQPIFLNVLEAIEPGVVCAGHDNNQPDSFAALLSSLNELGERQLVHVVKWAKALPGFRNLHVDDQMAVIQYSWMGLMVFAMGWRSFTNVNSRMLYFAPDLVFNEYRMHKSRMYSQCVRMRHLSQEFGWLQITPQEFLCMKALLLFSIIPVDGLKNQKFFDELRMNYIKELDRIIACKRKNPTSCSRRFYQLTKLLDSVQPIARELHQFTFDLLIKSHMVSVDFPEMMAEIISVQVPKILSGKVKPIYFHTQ

[2] = Metabolic stability in liver microsomes (unknown origin) assessed as half life at 3 uM measured upto 45 mins in presence of NADPH by LC-MS/MS analysis; format: ADME, Microsome
In short: (§2)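 Pooled liver microsomes at 0.5 mg/mL protein in 0.1 M phosphate buffer pH 7.4 were incubated with 3 μM compound (0.25% DMSO) at 37 °C. Reactions were started with 1 mM NADPH and sampled at 0, 5, 15, 30 and 45 min. A minus-NADPH control ran for 45 min. Reactions were quenched in methanol and analysed by LC-MS/MS to give CLint and t1/2.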

[3] = molecular target: Voltage-gated inwardly rectifying potassium channel KCNH2 (Homo sapiens, UniProt Q12809); test: Inhibition of human ERG expressed in CHO cells by whole-cell voltage-clamp analysis; format: cell-based
Sequence of Voltage-gated inwardly rectifying potassium channel KCNH2 (Q12809 whole entry): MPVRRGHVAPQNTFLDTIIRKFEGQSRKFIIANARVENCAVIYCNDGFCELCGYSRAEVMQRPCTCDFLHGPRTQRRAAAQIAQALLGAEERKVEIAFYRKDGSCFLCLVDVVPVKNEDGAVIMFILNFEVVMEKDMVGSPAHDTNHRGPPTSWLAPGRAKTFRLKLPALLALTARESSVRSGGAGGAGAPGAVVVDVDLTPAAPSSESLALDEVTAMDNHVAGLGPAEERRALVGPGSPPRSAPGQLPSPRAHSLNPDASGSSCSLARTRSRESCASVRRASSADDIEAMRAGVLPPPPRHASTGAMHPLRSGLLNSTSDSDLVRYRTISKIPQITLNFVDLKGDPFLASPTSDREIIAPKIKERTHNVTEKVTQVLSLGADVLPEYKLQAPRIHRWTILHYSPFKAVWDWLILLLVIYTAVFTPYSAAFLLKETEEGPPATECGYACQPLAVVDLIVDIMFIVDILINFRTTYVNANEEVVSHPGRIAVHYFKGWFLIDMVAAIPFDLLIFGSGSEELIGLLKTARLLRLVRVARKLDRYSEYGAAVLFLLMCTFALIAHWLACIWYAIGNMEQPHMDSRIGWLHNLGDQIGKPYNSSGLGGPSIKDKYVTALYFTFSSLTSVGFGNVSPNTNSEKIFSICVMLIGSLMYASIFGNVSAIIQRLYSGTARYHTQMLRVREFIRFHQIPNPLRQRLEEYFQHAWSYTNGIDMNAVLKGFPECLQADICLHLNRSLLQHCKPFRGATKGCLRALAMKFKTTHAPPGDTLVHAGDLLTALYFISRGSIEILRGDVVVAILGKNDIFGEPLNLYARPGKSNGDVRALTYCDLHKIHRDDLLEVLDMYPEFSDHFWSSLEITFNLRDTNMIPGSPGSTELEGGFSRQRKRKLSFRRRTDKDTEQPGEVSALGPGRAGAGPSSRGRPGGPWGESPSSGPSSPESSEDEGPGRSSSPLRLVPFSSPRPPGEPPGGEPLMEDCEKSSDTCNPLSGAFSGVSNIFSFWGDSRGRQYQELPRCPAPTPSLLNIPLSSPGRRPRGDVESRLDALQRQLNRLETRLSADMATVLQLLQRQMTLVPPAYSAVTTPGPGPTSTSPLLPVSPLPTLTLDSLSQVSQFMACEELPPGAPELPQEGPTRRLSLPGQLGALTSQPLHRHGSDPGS
In short: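 CHO cells expressing hERG were held in Dulbecco's PBS with Ca/Mg, pH 7–7.2, at room temperature. Tail currents were recorded by automated whole-cell voltage clamp after 300 s exposure. […] Quinidine served as positive control and 0.25% DMSO buffer as negative control.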

[4] = Protein binding in human plasma; format: ADME, cell-free; settings: read-out: PPB (converted)
[5] = Metabolic stability in liver microsomes (unknown origin) assessed as intrinsic clearance per mg of protein at 3 uM measured upto 45 mins in presence of NADPH by LC-MS/MS analysis; format: ADME, Microsome; settings: read-out: CLH; in short: as §2
CWR22R [6] = test: Antitumor activity against human 22Rv1 cells xenografted in NMRI mouse assessed as inhibition of tumor growth by measuring T/C value at 15 mg/kg, iv administered on day 7 and 14 and measured on day 14; format: functional
In short: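 Male NMRI nu/nu mice, delivered at 4–6 weeks and quarantined at least 1 week, were implanted in the hind flank with cultured 22Rv1 cells. Mice were randomised at 80–200 mm³ tumour volume. Dosing was 15 mg/kg i.v. in 0.9% saline, given as three weekly treatments; controls received vehicle. Caliper tumour volumes were taken twice weekly, with T/C from group median relative tumour volumes, doubling/quadrupling times and body weight recorded.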

[7] = Toxicity in NMRI mouse xenografted with human 22Rv1 cells assessed as body weight loss at 15 mg/kg, ip administered on day 7 and 14 and measured on day 49; format: organism-based; settings: in vivo
CWR22R [8] = test: Antitumor activity against human 22Rv1 cells xenografted in NMRI mouse assessed as reduction of tumor volume at […] administered on day 7 and 14 and measured on day 10; format: functional, organism-based
[9] = Toxicity in NMRI mouse xenografted with human 22Rv1 cells assessed as survival rate at 15 mg/kg, ip administered on day 7 and 14 and measured on day 49; format: organism-based; settings: in vivo
CWR22R [10] = test: Antitumor activity against human 22Rv1 cells xenografted in NMRI mouse assessed as tumor volume quadrupling time at […] administered on day 7 and 14 (reference value: 6.2 day); format: functional
CWR22R [11] = test: Antitumor activity against human 22Rv1 cells xenografted in NMRI mouse assessed as reduction of tumor volume at […] administered on day 7 and 14 and measured on day 20; format: functional, organism-based
CWR22R [12] = test: Antitumor activity against human 22Rv1 cells xenografted in NMRI mouse assessed as tumor volume doubling time at […] administered on day 7 and 14 (reference value: 2.7 day); format: functional

| SMILES | IC50 (VCaP) [µM] | IC50 (LNCaP) [µM] | IC50 (CWR22R [1]; 22Rv1, 96 h) [µM] | IC50 (DU-145) [µM] | IC50 (Androgen receptor) [µM] | half-life at 3 µM [2] [h] | Activity (VCaP) | Activity (LNCaP) | IC50 [3] [µM] | Activity (CWR22R [1]) | Activity (DU-145) | fraction unbound [4] | microsomal CLint at 3 µM [5] [µL/min/mg] | T/C (CWR22R [6]) [%] | Activity [7] [%] | Activity (CWR22R [8]) | survival at 49 day [9] [%] | Time (CWR22R [10]) [days] | Activity (CWR22R [11]) | Time (CWR22R [12]) [days] |
| --- | --- | --- | --- | --- | --- | --- | --- | --- | --- | --- | --- | --- | --- | --- | --- | --- | --- | --- | --- | --- |
| CC(O)(COc1ccc(C#N)cc1)C(=O)Nc1ccc(C#N)c(C(F)(F)F)c1 (racemic) | 24.5 | 20.9 | 24.8 | 44.6 | 0.036 | – | – | – | – | – | – | – | – | – | – | – | – | – | – | – |
| C[C@](O)(CS(=O)(=O)c1ccc(F)cc1)C(=O)Nc1ccc(C#N)c(C(F)(F)F)c1 [(R)-BICALUTAMIDE] | 51.6 | – | – | 45.4 | – | 3.57 | Dose-dependent effect | Dose-dependent effect | > 25 | Dose-dependent effect | Dose-dependent effect | 0.02 | 6.48 | – | – | – | – | – | – | – |
| CC(=O)O[C@@]12CO[C@@H]1C[C@H](O)[C@@]1(C)C(=O)[C@H](O)C3=C(C)[C@@H](OC(=O)[C@H](O)[C@@H](NC(=O)OC(C)(C)C)c4ccccc4)C[C@@](O)([C@@H](OC(=O)c4ccccc4)[C@H]21)C3(C)C [DOCETAXEL ANHYDROUS] | – | – | – | – | – | – | – | – | – | – | – | – | – | 22.4 | 19.8 | Active | 100 | 43.2 | Active | 6.3 |

Reference: ChEMBL document CHEMBL4364301 (Eur J Med Chem, 2019)
